Assay results published in ChEMBL document CHEMBL4673252, “Discovery and Early Clinical Development of Isobutyl 1-[8-Methoxy-5-(1-oxo-3H-isobenzofuran-5-yl)-[1,2,4]triazolo[1,5-a]pyridin-2-yl]cyclopropanecarboxylate (LEO 39652), a Novel "Dual-Soft" PDE4 Inhibitor for Topical Treatment of Atopic Dermatitis” (J Med Chem, 2020).

Experiments:
Phosphodiesterase 4 = Phosphodiesterase 4 (Homo sapiens, UniProt P27815+Q08499+Q07343+Q08493); assay: Inhibition of PDE4 (unknown origin); type: protein assay
[1] = Clearance in human liver microsomes at 0.5 uM incubated for 40 mins in presence of NADPH by LC-MS/MS analysis; type: ADME, Microsome; conditions: read-out: CLH
Procedure, shortened: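 Human liver microsomes (0.5 mg/mL) with 1 mM NADPH and 0.5 μM test compound, incubated for 40 min. Samples were taken before NADPH and at 5, 10, 20, 40 min, quenched with cold acetonitrile containing internal standard, and analysed by LC-MS/MS. Control incubations in buffer and without NADPH. Apparent clearance was calculated from depletion.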

[2] = Half life in human keratinocytes at 1 uM by LC-MS/MS analysis; type: ADME, cell-based, Keratinocyte
Procedure, shortened: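 Plated human epidermal keratinocytes (1 × 10⁴ cells/well) with 1 μM compound in duplicate for up to 24 h; sampled at 0, 1, 2, 4, 24 h, acetonitrile precipitation, LC-MS/MS. Controls in growth medium. Half-life reported.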

[3] = Half life in human whole blood at 0.1 uM by LC-MS/MS analysis; type: ADME, tissue-based
[4] = Drug exposure in skin of Gottingen mini pig at 0.25% dosed topically as monoglyceride cream measured after 24 hrs by LC-MS/MS analysis; type: ADME, organism-based, Sus scrofa domesticus, Skin of body; conditions: in vivo, topical_or_ocular
Procedure, shortened: (§1)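 Female Göttingen minipigs received single topical application of 1 or 2.5 mg/g monoglyceride cream at 10 μL/cm² over 4 cm² of belly/flank; excess removed. At 24 h sites were tape stripped (2 + 10 strips), 8 mm punch biopsies were taken and snap frozen, then homogenized, acetonitrile precipitated and analysed by LC-MS/MS; n = 2.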

[5] = Clearance in human hepatocytes at 10 uM by UPLC/TOF-MS analysis; type: ADME, cell-based, Hepatocyte
[6] = Clearance in mini pig hepatocytes at 10 uM by UPLC/TOF-MS analysis; type: ADME, cell-based, Sus scrofa domesticus, Hepatocyte; conditions: read-out: CLH
[7] = Half life in mini pig whole blood at 0.1 uM by LC-MS/MS analysis; type: ADME, tissue-based, Sus scrofa domesticus
[8] = Drug exposure in skin of Gottingen mini pig at 0.1% dosed topically as monoglyceride cream measured after 24 hrs by LC-MS/MS analysis; type: ADME, organism-based, Sus scrofa domesticus, Skin of body; conditions: in vivo, topical_or_ocular; procedure, shortened: as §1
[9] = AUC (0 to 24 hrs) in cynomolgus monkey at 30 mg/kg, sc dosed as single administration; type: ADME, organism-based, Macaca fascicularis; design: time < 24 hr, route subcutaneous, dose 30 mg/kg; conditions: in vivo
Procedure, shortened: (§2)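 Single subcutaneous dose of 30 mg/kg.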

[10] = AUC (0 to 24 hrs) in human patient with atopic dermatitis at 0.25% dosed topically as lipid cream; type: ADME, organism-based; design: time < 24 hr, dose 0.25 %; conditions: in vivo, topical or ocular
[11] = Half life in rat whole blood at 0.1 uM by LC-MS/MS analysis; type: ADME, tissue-based
[12] = Drug exposure in of Isobutyl 1-[8-Methoxy-5-(1-oxo-3H-isobenzofuran-5-yl)-[1,2,4]-triazolo[1,5-a]pyridin-2-yl]cyclopropanecarboxylate dosed Sprague-Dawley rat assessed as ratio of drug level to total AUC at 0.075 mg/kg, iv measured up to 30 mins by LC-MS/MS analysis; type: ADME, organism-based; conditions: in vivo, 0.5 h
Procedure, shortened: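 Male Sprague Dawley rats (n = 3) received a single iv injection of 0.075 mg/kg (50 μg/mL, 1.5 mL/kg) in 20% cyclodextrin. Blood was taken from the tongue vein at 1, 3, 6, 9, 12, 15 and 30 min into lithium-heparin, diluted 1:1 with heparin water, and analysed by LC-MS/MS for parent and metabolites.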

[13] = Drug exposure in Isobutyl 1-[8-Methoxy-5-(1-oxo-3H-isobenzofuran-5-yl)-[1,2,4]-triazolo[1,5-a]pyridin-2-yl]cyclopropanecarboxylate dosed cynomolgus monkey assessed as ratio of drug level to total AUC; type: ADME, organism-based, Macaca fascicularis; conditions: in vivo
Procedure, shortened: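 Blood was drawn at 0.25–24 h after infusion start and 6, 12, 24 h after infusion end into EDTA-K3, then plasma stabilized with ascorbic acid. LC-MS/MS quantification of parent and metabolites; noncompartmental PK.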

[14] = Drug exposure in of Isobutyl 1-[8-Methoxy-5-(1-oxo-3H-isobenzofuran-5-yl)-[1,2,4]-triazolo[1,5-a]pyridin-2-yl]cyclopropanecarboxylate dosed Gottingen mini pig assessed as ratio of drug level to total AUC at 0.5 to 2 mg/kg, iv measured up to 24 hrs by LC-MS/MS analysis; type: ADME, organism-based, Sus scrofa domesticus; conditions: in vivo, dose 0.5-2 mg/kg
[15] = Drug exposure in human assessed as ratio of drug level to total AUC at 0.25% of Isobutyl 1-[8-Methoxy-5-(1-oxo-3H-isobenzofuran-5-yl)-[1,2,4]-triazolo[1,5-a]pyridin-2-yl]cyclopropanecarboxylate dosed via topical administration in lipid cream; type: ADME, organism-based; conditions: in vivo, topical_or_ocular
[16] = Cmax in cynomolgus monkey at 30 mg/kg, sc dosed as single administration; type: ADME, organism-based, Macaca fascicularis; design: route subcutaneous, dose 30 mg/kg; conditions: in vivo, read-out: Cmax; procedure, shortened: as §2
[17] = Cmax in human patient with atopic dermatitis at 0.25% dosed topically as lipid cream; type: ADME, organism-based; design: dose 0.25 %; conditions: in vivo, topical or ocular

An IC50 (Phosphodiesterase 4) of 1.7 nM was found for `COc1ccc(C(=O)Cc2c(Cl)cncc2Cl)n2nc(C3CC3)nc12` in this work.
For `CC[C@H](C)OC(=O)C1(c2nc3c(OC)ccc(-c4ccc5c(c4)COC5=O)n3n2)CC1`, the CLint scaled at 0.5 µM [1] was > 200 mL/min/kg, the half-life at 1 µM [2] was > 12 h and the half-life at 0.1 µM [3] was 0.183 h.
With `COc1ccc(-c2ccc3c(c2)COC3=O)n2nc(C3(C(=O)O[C@@H]4CCOC4)CC3)nc12` the CLint scaled at 0.5 µM [1] was 101 mL/min/kg, the half-life at 1 µM [2] was > 12 h and the half-life at 0.1 µM [3] was < 0.167 h.
For `COc1ccc(-c2ccc3c(c2)COC3=O)n2nc(C3(C(=O)OC[C@@H](C)CO)CC3)nc12`, the CLint scaled at 0.5 µM [1] was 64 mL/min/kg, the half-life at 1 µM [2] was > 12 h and the half-life at 0.1 µM [3] was < 0.167 h.
With `COc1ccc(-c2ccc(C(=O)O)c(CO)c2)n2nc(C3(C(=O)O)CC3)nc12` the CLint scaled at 0.5 µM [1] was < 11 mL/min/kg, the Drug uptake [4] was 6 µM and the CLhep predicted at 10 µM [5] was < 5.2 mL/min/kg. For the same compound, the CLint scaled at 10 µM [6] was < 10 mL/min/kg, the half-life at 0.1 µM [7] was > 1 h and the Drug uptake [8] was 3 µM. The AUC(0-t) at 24 h [9] was 1300 ng·h/mL, the AUC(0-t) at 24 h [10] was 24.7 ng·h/mL and the half-life at 0.1 µM [11] was > 1 h. The Drug uptake [12] was 14%, the half-life at 1 µM [2] was > 12 h and the Drug uptake [13] was 13%. The half-life at 0.1 µM [3] was > 1 h, the Drug uptake [14] was 23% and the Drug uptake [15] was 71%. For the same compound, the Cmax [16] was 407 ng/mL and the Cmax [17] was 1.89 ng/mL.
In the case of `COC(=O)c1cccc(-c2ccc(OC)c3nc(C4(C(=O)NCC(C)C)CC4)nn23)c1`, the CLint scaled at 0.5 µM [1] is reported as > 200 mL/min/kg, the half-life at 1 µM [2] is reported as > 12 h and the half-life at 0.1 µM [3] is reported as > 1 h.
In the case of `COC(=O)c1ccc(-c2ccc(OC)c3nc(C4CC4)nn23)cc1`, the CLint scaled at 0.5 µM [1] is reported as > 200 mL/min/kg, the half-life at 1 µM [2] is reported as > 12 h and the half-life at 0.1 µM [3] is reported as > 1 h.
With `COc1ccc(-c2ccc3c(c2)COC3=O)n2nc(C3(C(=O)O)CC3)nc12` the CLint scaled at 0.5 µM [1] was < 16 mL/min/kg, the Drug uptake [4] was < 0.1 µM and the CLhep predicted at 10 µM [5] was 5.2 mL/min/kg. For the same compound, the CLint scaled at 10 µM [6] was < 11 mL/min/kg, the half-life at 0.1 µM [7] was > 1 h and the Drug uptake [8] was < 0.1 µM. For the same compound, the AUC(0-t) at 24 h [9] was 208 ng·h/mL, the AUC(0-t) at 24 h [10] was 5.18 ng·h/mL and the half-life at 0.1 µM [11] was > 1 h. The Drug uptake [12] was 55%, the half-life at 1 µM [2] was > 12 h and the Drug uptake [13] was 45%. The half-life at 0.1 µM [3] was > 1 h, the Drug uptake [14] was 55% and the Drug uptake [15] was 15%. It also gave a Cmax [16] of 71.7 ng/mL and a Cmax [17] of 0.355 ng/mL.
In the case of `COc1ccc(-c2cccc(C#N)c2)n2nc(C3(CO)CC3)nc12`, the CLint scaled at 0.5 µM [1] is reported as < 10 mL/min/kg.
In the case of `COc1ccc(-c2cccc(C#N)c2)n2nc(C3(CC(=O)O)CC3)nc12`, the CLint scaled at 0.5 µM [1] is reported as < 10 mL/min/kg.
In the case of `COc1ccc(-c2ccc3c(c2)COC3=O)n2nc(C3(C(=O)OC[C@H](C)CO)CC3)nc12`, the CLint scaled at 0.5 µM [1] is reported as 66 mL/min/kg, the half-life at 1 µM [2] is reported as > 12 h and the half-life at 0.1 µM [3] is reported as < 0.167 h.
A CLint scaled at 0.5 µM [1] of 16 mL/min/kg was found for `COc1ccc(-c2cccc(C#N)c2)n2nc(C3(CCO)CC3)nc12` in this work.
A CLint scaled at 0.5 µM [1] of 16 mL/min/kg was found for `COc1ccc(-c2cccc(C#N)c2)n2nc(C3(CCC(=O)O)CC3)nc12` in this work.
With `CCCOC(=O)C1(c2nc3c(OC)ccc(-c4ccc5c(c4)COC5=O)n3n2)CC1` the CLint scaled at 0.5 µM [1] was 139 mL/min/kg, the half-life at 1 µM [2] was > 12 h and the half-life at 0.1 µM [3] was 0.217 h.
For `COc1ccc(-c2cccc3c2COC3=O)n2nc(C3CC3)nc12`, the CLint scaled at 0.5 µM [1] was < 10 mL/min/kg, the half-life at 1 µM [2] was > 12 h and the half-life at 0.1 µM [3] was 0.25 h.
With `COc1ccc(-c2ccc3c(c2)COC3=O)n2nc(C3(C(=O)NCC(C)C)CC3)nc12` the CLint scaled at 0.5 µM [1] was > 200 mL/min/kg, the half-life at 1 µM [2] was 10 h and the half-life at 0.1 µM [3] was < 0.167 h.
For `CCOC(=O)C1(c2nc3c(OC)ccc(-c4ccc5c(c4)COC5=O)n3n2)CC1`, the CLint scaled at 0.5 µM [1] was 140 mL/min/kg, the half-life at 1 µM [2] was > 12 h and the half-life at 0.1 µM [3] was 0.183 h.
For `COc1ccc(-c2cccc(C#N)c2)n2nc(C3(COC(=O)C(C)C)CC3)nc12`, the CLint scaled at 0.5 µM [1] was > 200 mL/min/kg, the half-life at 1 µM [2] was 1.2 h and the half-life at 0.1 µM [3] was 0.467 h.
An IC50 (Phosphodiesterase 4) of 100 nM was found for `COc1ccc(C(=O)Cc2c(Cl)cncc2Cl)n2ncnc12` in this work.
